In ChEMBL document CHEMBL1773072, “Diosgenin, a plant-derived sapogenin, exhibits antiviral activity in vitro against hepatitis C virus” (J Nat Prod, 2011):
The source made the active and inactive calls. No cut-off for these calls is given here.

Tests used:
[1] = Cytotoxicity against Hepatitis C virus infected human Ava5 cells assessed as cell viability after 5 days by MTS assay in presence of IFN-alpha; type: cell-based; conditions: ava5, 120 h
[2] = Cytotoxicity against Hepatitis C virus infected human Ava5 cells assessed as cell viability after 5 days by MTS assay; type: cell-based; conditions: ava5, 120 h
Method in brief: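 Cells seeded, incubated overnight at 37 °C, 5% CO2, then medium replaced with compound-containing medium across a concentration range for five days. Viability by MTS colorimetric read at 490 nm after 2 h reagent incubation; ethanol as solvent control. Means ± SD.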

Hepatitis C virus [3] = experiment: Antiviral activity against Hepatitis C virus infected in human Ava5 cells expressing EG(delta4AB)SEAP reporter gene assessed as decreased viral replication measured as SEAP activity by Phospha-Light assay; type: functional, organism-based, Hepacivirus hominis
Method in brief: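 Ava5-EG(Δ4AB)SEAP reporter cells seeded 6×10^3/well, after 24 h dosed with a concentration series. At 48 h medium replaced with fresh medium at same concentrations, incubated 24 h more. Secreted alkaline phosphatase in medium measured by chemiluminescent kit. EC50 from dose–response; three replicate wells, means ± SD.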

Huh-7 = experiment: Cytotoxicity against Hepatitis C virus JFH-1 infected human HuH7 cells; type: cell-based
[4] = target: Signal transducer and activator of transcription 3 (Homo sapiens) (UniProt P40763); experiment: Inhibition of STAT3 phosphorylation at Tyr 705 in human Ava5 cells after 72 hrs by Western blotting; type: cell-based
Method in brief: (§1)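 Ava5 cells incubated with a concentration series for 72 h. Whole-cell extracts were Western blotted with antibodies to STAT3 phosphorylated at Tyr705 and to total STAT3, with β-actin as loading control.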

Hepatitis C virus [5] = experiment: Antiviral activity against Hepatitis C virus infected in human Ava5 cells assessed as decreased NS3 protein level at 5 uM after 72 hrs by Western blotting; type: functional, organism-based; conditions: Hepacivirus hominis
Method in brief: (§2)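 Ava5 subgenomic replicon cells (Huh7-derived, HCV genotype 1b NS3–NS5B, neo) are kept in DMEM/10% FBS at 37 °C, 5% CO2 and exposed to compound for 72 h. Cells are washed in PBS and lysed in Tris/NaCl/1% Triton X-100. Lysates are clarified and run on 10% SDS-PAGE, then immunoblotted with anti-NS3; β-actin is the loading control.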

[6] = target: Signal transducer and activator of transcription 3 (Homo sapiens) (UniProt P40763); experiment: Effect on STAT3 protein production in human Ava5 cells after 72 hrs by Western blotting; type: cell-based; method in brief: as §1
Hepatitis C virus [7] = experiment: Antiviral activity against Hepatitis C virus JFH-1 infected in human Huh7 cells expressing G(delta4AB)SEAP reporter gene assessed as decreased NS3 protein level at 20 uM after 8 days by Western blotting; type: functional, organism-based; conditions: Hepacivirus hominis, Huh-7
Method in brief: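 Huh7-EG(Δ4B5A)SEAP cells seeded 5×10^4/well, incubated overnight, then infected with HCV JFH-1 (genotype 2a) at MOI 0.02 for 6 h. Unbound virus removed by medium replacement, then compound at 20 μM in basal medium for 7 days. Intracellular NS3 in lysates detected by Western blot.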

Hepatitis C virus [8] = experiment: Antiviral activity against Hepatitis C virus infected in human Ava5 cells expressing EG(delta4AB)SEAP reporter gene assessed as decreased viral RNA level after 72 hrs by RTqPCR analysis; type: functional, organism-based; conditions: Hepacivirus hominis
Method in brief: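 Ava5 cells seeded 1.5×10^5/well, incubated overnight, treated with a concentration series for 72 h. Total RNA TRIzol-extracted; HCV genotype 1b RNA quantified by SYBR Green RT-qPCR. Levels expressed relative to untreated cells (100%); triplicate, means ± SD.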

Hepatitis C virus [9] = experiment: Antiviral activity against Hepatitis C virus infected in human Ava5 cells assessed as decreased NS3 protein level at 5 uM after 72 hrs by Western blotting in presence of IFN-alpha; type: functional, organism-based; conditions: Hepacivirus hominis
Method in brief: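 Ava5 replicon cells given compound (5 μM) or IFN-α (5, 10, 50 IU/mL), alone and combined, for 72 h. BILN 2061 served as NS3/4A inhibitor positive control. Washed cells stored at -80 °C, then lysates Western blotted for NS3 with β-actin as internal standard.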

Hepatitis C virus [10] = experiment: Antiviral activity against Hepatitis C virus infected in human Ava5 cells expressing EG(delta4AB)SEAP reporter gene assessed as decreased NS3 protein level after 72 hrs by Western blotting; type: functional, organism-based; conditions: Hepacivirus hominis; method in brief: as §2
Hepatitis C virus [11] = experiment: Antiviral activity against Hepatitis C virus infected in human Ava5 cells assessed as decreased NS3 protein level at […] after 72 hrs by Western blotting; type: functional, organism-based; conditions: Hepacivirus hominis; method in brief: as §2

Chain of Signal transducer and activator of transcription 3 (Homo sapiens) (P40763 whole entry): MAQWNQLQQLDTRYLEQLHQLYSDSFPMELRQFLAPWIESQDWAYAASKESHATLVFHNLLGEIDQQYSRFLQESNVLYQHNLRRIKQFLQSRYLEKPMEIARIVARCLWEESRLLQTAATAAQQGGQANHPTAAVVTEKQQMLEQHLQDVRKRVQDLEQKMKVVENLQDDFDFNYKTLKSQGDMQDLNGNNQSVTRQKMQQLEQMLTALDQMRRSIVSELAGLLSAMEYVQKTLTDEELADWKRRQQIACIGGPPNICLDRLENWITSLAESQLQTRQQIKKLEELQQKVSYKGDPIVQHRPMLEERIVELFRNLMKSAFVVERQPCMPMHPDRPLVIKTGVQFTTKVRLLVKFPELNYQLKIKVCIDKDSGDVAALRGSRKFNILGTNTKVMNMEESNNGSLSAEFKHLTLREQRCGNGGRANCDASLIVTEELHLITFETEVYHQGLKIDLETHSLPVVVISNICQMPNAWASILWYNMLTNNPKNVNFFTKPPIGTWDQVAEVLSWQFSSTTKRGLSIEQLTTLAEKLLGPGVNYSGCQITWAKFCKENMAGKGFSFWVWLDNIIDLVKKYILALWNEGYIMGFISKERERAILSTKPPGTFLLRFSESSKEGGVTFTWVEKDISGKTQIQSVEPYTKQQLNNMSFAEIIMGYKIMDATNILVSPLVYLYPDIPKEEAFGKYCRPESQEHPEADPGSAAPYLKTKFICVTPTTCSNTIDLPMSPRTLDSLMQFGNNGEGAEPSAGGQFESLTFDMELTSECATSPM

EC50 (Hepatitis C virus [3]) [µM] | inhibition [4] | Activity [6] | Structure (SMILES) | Activity [1] | Activity [2] | Activity (Hepatitis C virus [3]; Hepacivirus hominis) | Activity (Huh-7) | Activity (Hepatitis C virus [5]) | Activity (Hepatitis C virus [7]) | Activity (Hepatitis C virus [8]) | Activity (Hepatitis C virus [9]) | Activity (Hepatitis C virus [10]) | Activity (Hepatitis C virus [11])
3.8 | Dose-dependent effect | inactive | C[C@@H]1CC[C@@]2(OC1)O[C@H]1C[C@H]3[C@@H]4CC=C5C[C@@H](O)CC[C@]5(C)[C@H]4CC[C@]3(C)[C@H]1[C@@H]2C [DISOGENIN] | Non-toxic | Non-toxic | Dose-dependent effect | Non-toxic | Active | Active | Dose-dependent effect | Active | Dose-dependent effect | 
 |  |  | COc1ccc2c(O[C@@H]3C[C@H]4C(=O)N[C@]5(C(=O)O)C[C@H]5/C=C\CCCCC[C@H](NC(=O)OC5CCCC5)C(=O)N4C3)cc(-c3csc(NC(C)C)n3)nc2c1 |  |  |  |  |  |  |  |  |  | Active
